Source: publication PMC8214312 (Journal of medicinal chemistry, 2021)
“And” between values parts separate entries of the source, which are not always exact repeats. Identical values can stand only once. One block for each compound: values may come before it.

Experiments:
DPP-IV = settings: read-out: IC50 DPP-IV; cited from earlier work
[1] = tested on: FAP-negative PC3 xenograft; assay: Ex vivo biodistribution of [111In]QCP02, PC3 xenograft; design: species or system NOD/SCID mice
How it was run: (§1)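 Male NOD/SCID mice (6–8 weeks) carried subcutaneous xenografts of 1 million U87 cells (left upper flank) and PC3 cells (right upper flank) in HBSS, used at 100–300 mm3. Radioligand was given as 0.37 MBq in 200 μL saline (<10% ethanol) via the tail vein. Groups (n = 4) were killed by CO2 at 5 min, 30 min, 1, 3, 6, 10 and 28 h. Weighed tissues were gamma-counted, decay-corrected against a standard dilution of the dose, and expressed as %ID/g.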

[2] = tested on: FAP-positive U87 xenograft; assay: Ex vivo biodistribution of [111In]QCP02, U87 xenograft; design: species or system NOD/SCID mice
How it was run: as §1

FAP-positive U87 cells = assay: Cellular uptake of [111In]QCP02 in U87 cells; assay type: cell-based, human; settings: 0.037 MBq, 30 min at 37 °C
FAP-negative PC3 cells = assay: Cellular uptake of [111In]QCP02 in PC3 cells; assay type: cell-based, human; settings: 0.037 MBq, 30 min at 37 °C
[3] = tested on: U87 and PC3 tumor xenografts; assay: SPECT-CT imaging of [111In]QCP02 in tumor-bearing mice; assay type: in vivo, NOD/SCID mice
FAP = settings: read-out: IC50 FAP; cited from earlier work
[4] = tested on: FAP-positive cell lines (U87, NCIH228, and SKMEL24); settings: inhibitor 10^-10 to 10^-4 M, then 25 nM QCP01 for 1 h at 37 °C
[5] = tested on: U87 and PC3 tumor xenografts; assay: NIRF imaging of QCP01 in tumor-bearing mice; assay type: in vivo, NOD/SCID mice
[6] = tested on: FAP-positive cell lines (NCIH2228, U87, and SKMEL24); assay: In vitro fluorescence binding of QCP01 to FAP-positive cell lines; assay type: cell-based, human; settings: 1 h incubation, range 50-0.78 nM
[7] = tested on: FAP-negative cell lines (PC3, NCIH226, and HCT116); assay: In vitro fluorescence binding of QCP01 to FAP-negative cell lines; assay type: cell-based, human; settings: any of the concentrations tested (50-0.78 nM)
[8] = 1 h post injection, 0.37 MBq via tail vein

Compound: CC(C)[C@H](N)C(=O)N1CCC[C@H]1B(O)O [Val-boroPro]
IC50 (DPP-IV): 22 ± 1 nM

Compound: N#C[C@@H]1CCCN1C(=O)CNC(=O)c1ccnc2ccc(OCCCNC(=O)CCC(C(=O)O)N3CCN(CC(=O)[O-])CCN(CC(=O)[O-])CCN(CC(=O)[O-])CC3)cc12.[111In+3] (stereo partly drawn) [[^111In]QCP02, [^111In]2,2′,2″-(10-(1-Carboxy-4-((3-((4-((2-((S)-2-cyanopyrrolidin-1-yl)-2-oxoethyl)carbamoyl)quinolin-6-yl)oxy)propyl)amino)-4-oxobutyl)-1,4,7,10-tetraazacyclododecane-1,4,7-triyl)triacetate]
uptake in PC3 xenograft [1, 8]: 4.12 ± 0.36 % ID/g
uptake in PC3 tumor ([1]; all time points): less than 5 % ID/g
uptake in U87 tumor ([2]; 5 min post injection): over 10 % ID/g
uptake in U87 tumor (peak) ([2]; 30 min post injection): 18.2 % ID/g and 18.16 ± 11.67 % ID/g
uptake in U87 xenograft [2, 8]: 16.09 ± 4.17 % ID/g
uptake in U87 xenografts, blocked ([2]; 6 h post injection, co-injection of non-radioactive QCP02 (50 μg per mouse)): 0.55 ± 0.23 % ID/g
uptake in U87 xenograft relative to PC3 xenograft ([2]; all time points): 3–4 fold
time by which washout of radiotracer in U87 tumors was observed ([2]; post injection): ≤ 28 h
binding of the incubated dose (FAP-positive U87 cells): over 30%
binding of the incubated dose (FAP-negative PC3 cells): 0.01%
retention of uptake in U87 xenografts on SPECT-CT ([3]; 7.4 MBq via tail vein, uptake seen as early as 1 h post injection): up to 10 h
uptake in PC3 xenografts on SPECT-CT ([3]; all imaging time points (1, 3, 6, 10, 28 h)): low uptake

Compound: N[C@@H](CC(=O)N1CCn2c(nnc2C(F)(F)F)C1)Cc1cc(F)c(F)cc1F [sitagliptin]
IC50 (FAP): > 100000 nM
effect of pretreatment on QCP01 binding (fluorescence signal) [4]: not inhibited

NIRF uptake in normal tissues ([5]; 5 nmol QCP01 via tail vein, 30 min after injection): mild degree (moderate in the kidney)
NIRF uptake in PC3 tumors ([5]; 5 nmol QCP01 via tail vein, 30 min until 5 h, washout at 24 h): mild uptake
ex vivo NIRF uptake of excised U87 tumor versus PC3 tumor ([5]; 5, 24, and 48 h after injection): higher QCP01 uptake than the PC3 tumor
Compound: CC1(C)C(/C=C/C2=C(Oc3ccc(S(=O)(=O)O)cc3)C(=C/C=C3/N(CCCCS(=O)(=O)O)c4ccc(S(=O)(=O)O)cc4C3(C)C)/CCC2)=[N+](CCCCCC(=O)NCCCOc2ccc3nccc(C(=O)NCC(=O)N4CCC[C@H]4C#N)c3c2)c2ccc(S(=O)(=O)[O-])cc21 [QCP01]
NIRF uptake in U87 xenografts over time ([5]; 5 nmol QCP01 via tail vein, imaging 0.5-48 h): persisted up to 5 h after injection, with washout after 24 h
concentration at which binding was saturated [6]: 50 nM
lowest concentration at which QCP01 binding was observed [6]: 1.56 nM
binding in FAP-negative cell lines [7]: no specific binding
